Measured values published in ChEMBL document CHEMBL1133584, “Potent and selective non-peptidic inhibitors of endothelin-converting enzyme-1 with sustained duration of action” (J Med Chem, 2000).

Assays:
Neprilysin = target: T1, Neprilysin (Rattus norvegicus, UniProt P07861); assay: In vitro inhibition of rat neutral endopeptidase
T1 sequence (P07861 whole entry): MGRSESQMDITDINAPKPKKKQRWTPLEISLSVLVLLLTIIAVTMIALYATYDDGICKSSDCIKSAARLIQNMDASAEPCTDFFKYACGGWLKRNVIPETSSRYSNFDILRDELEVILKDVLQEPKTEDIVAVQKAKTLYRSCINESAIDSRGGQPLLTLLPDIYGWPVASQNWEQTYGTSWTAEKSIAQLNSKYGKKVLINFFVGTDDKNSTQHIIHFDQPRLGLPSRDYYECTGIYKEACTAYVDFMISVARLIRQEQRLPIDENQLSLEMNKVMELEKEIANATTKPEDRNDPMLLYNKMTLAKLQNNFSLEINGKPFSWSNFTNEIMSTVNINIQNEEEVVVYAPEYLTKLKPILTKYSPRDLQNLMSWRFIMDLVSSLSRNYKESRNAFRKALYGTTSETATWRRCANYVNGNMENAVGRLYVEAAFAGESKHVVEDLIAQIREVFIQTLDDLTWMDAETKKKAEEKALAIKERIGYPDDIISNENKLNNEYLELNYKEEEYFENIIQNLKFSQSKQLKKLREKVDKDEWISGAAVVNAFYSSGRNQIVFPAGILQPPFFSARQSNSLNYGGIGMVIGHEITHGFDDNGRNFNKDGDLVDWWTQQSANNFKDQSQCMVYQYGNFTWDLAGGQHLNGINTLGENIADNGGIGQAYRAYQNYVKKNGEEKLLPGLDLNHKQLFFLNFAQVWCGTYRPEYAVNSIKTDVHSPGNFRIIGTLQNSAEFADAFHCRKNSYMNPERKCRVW

[1] = target: T2, Endothelin-converting enzyme 1 (Homo sapiens, UniProt P42892); assay: In Vitro inhibition of recombinant human endothelin converting enzyme-1
T2 sequence (P42892 whole entry): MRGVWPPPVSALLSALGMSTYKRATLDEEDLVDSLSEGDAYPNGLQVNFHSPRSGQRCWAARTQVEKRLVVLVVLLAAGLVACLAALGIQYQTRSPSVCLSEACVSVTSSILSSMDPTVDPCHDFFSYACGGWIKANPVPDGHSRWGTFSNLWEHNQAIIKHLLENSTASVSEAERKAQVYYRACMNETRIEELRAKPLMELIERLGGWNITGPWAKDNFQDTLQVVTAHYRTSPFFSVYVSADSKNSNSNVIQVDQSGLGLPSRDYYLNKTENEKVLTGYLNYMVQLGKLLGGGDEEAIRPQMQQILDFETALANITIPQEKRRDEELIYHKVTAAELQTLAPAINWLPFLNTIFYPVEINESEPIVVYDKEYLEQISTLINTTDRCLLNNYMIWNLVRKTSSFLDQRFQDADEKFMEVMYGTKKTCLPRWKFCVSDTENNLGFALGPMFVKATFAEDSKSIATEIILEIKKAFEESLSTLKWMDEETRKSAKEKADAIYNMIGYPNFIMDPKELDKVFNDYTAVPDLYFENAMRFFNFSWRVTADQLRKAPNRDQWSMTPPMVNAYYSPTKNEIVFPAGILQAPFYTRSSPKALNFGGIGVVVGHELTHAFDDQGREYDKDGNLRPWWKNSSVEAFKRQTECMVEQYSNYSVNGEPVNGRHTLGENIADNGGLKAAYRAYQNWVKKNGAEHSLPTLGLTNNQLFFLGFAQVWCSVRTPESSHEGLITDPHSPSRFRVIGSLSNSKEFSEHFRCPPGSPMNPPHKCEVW
Method in brief: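 Enzyme was human recombinant ECE-1a from membranes of CHO cells expressing it. The IC50 was determined by the assay method of earlier work.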

[2] = Selectivity ratio of IC50 NEP/IC50 ECE
Method in brief: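 ECE selectivity was the ratio of IC50 against rat kidney cortex NEP 24.11 to IC50 against CHO-membrane human recombinant ECE-1a.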

[3] = target: T3, Endothelin-converting enzyme 1 (Homo sapiens) (UniProt P42892); assay: Inhibition of Endothelin-converting enzyme 1 activity at a concentration of 1 uM
T3 sequence (whole entry): T2 sequence (P42892 whole entry)
Method in brief: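 Human recombinant ECE-1a came from CHO cell membranes. Activity was measured with test compound at 1 µM and expressed as percent inhibition.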

Structure (SMILES)	IC50 (Neprilysin) [nM]	IC50 [1] [nM]	Selectivity [2]	inhibition [3] [%]
O=P(O)(O)CNC(Cc1ccc2c(c1)Cc1ccccc1-2)c1nnn[nH]1 (stereo unspecified)	450	520	0.9	–
NCCCCC(N[C@@H](Cc1ccc2c(c1)oc1ccccc12)C(=O)O)P(=O)(O)O (stereo in doubt; 40o')	> 100000	97	–	–
O=C(O)[C@H](Cc1ccc2c(c1)oc1ccccc12)NC(CCc1cccc2ccccc12)P(=O)(O)O (stereo in doubt; 40b')	–	1800	–	–
COc1cccc(CCC(N[C@@H](Cc2ccc3c(c2)oc2ccccc23)C(=O)O)P(=O)(O)O)c1OC (stereo in doubt; 40c)	24000	19	–	–
O=C(O)[C@H](Cc1ccc2c(c1)oc1ccccc12)NC(CCc1cccc2cccnc12)P(=O)(O)O (stereo in doubt; 40n') [listing 1 of 2 here]	48000	200	–	–
O=P(O)(O)C(CCc1cccc2ccccc12)N[C@@H](Cc1ccc2c(c1)oc1ccccc12)c1nnn[nH]1 (stereo in doubt; 43b')	13000	440	–	–
O=P(O)(O)C(CCc1cccc2ccccc12)N[C@@H](Cc1ccc(-c2ccccc2)cc1)c1nnn[nH]1 (stereo partly specified)	5	–	0.29	–
O=C1c2ccccc2-c2ccc(CC(NCP(=O)(O)O)c3nnn[nH]3)cc21 (stereo unspecified)	230	30	7.7	–
CC(N[C@@H](Cc1ccc2c(c1)oc1ccccc12)C(=O)O)P(=O)(O)O (stereo in doubt; 40u)	28000	96	–	–
COc1ccc(CCC(N[C@@H](Cc2ccc3c(c2)oc2ccccc23)C(=O)O)P(=O)(O)O)cc1OC (stereo in doubt; 40e')	> 10000	29	–	–
CC(C)C[C@H](NC(=O)[C@H](CC#Cc1ccc(F)cc1F)NCP(=O)(O)O)C(=O)N[C@@H](C)C(=O)O	5800	–	725	–
O=C(O)[C@H](Cc1ccc2c(c1)oc1ccccc12)NC(=O)[C@H](Cc1ccc2c(c1)oc1ccccc12)NCP(=O)(O)O	2.7	6.4	0.42	95
COc1cc(OC)c(OC)cc1CCC(N[C@@H](Cc1ccc2c(c1)oc1ccccc12)C(=O)O)P(=O)(O)O (stereo in doubt; 40i')	> 10000	40	–	–
COc1ccc(CCC(N[C@@H](Cc2ccc3c(c2)oc2ccccc23)C(=O)O)P(=O)(O)O)c(OC)c1OC (stereo in doubt; 40l')	–	520	–	–
O=C(O)C(Cc1ccccc1)NC(=O)[C@H](Cc1ccc2c(c1)oc1ccccc12)NCP(=O)(O)O (stereo partly specified)	12	23	0.5	91
O=C(O)[C@H](Cc1ccc2c(c1)oc1ccccc12)NC(CCc1cccc2ccccc12)P(=O)(O)O (stereo in doubt; 40a')	13800	24	–	–

Structure (SMILES)	IC50 (Neprilysin) [nM]	IC50 [1] [nM]	Selectivity [2]	inhibition [3] [%]
CC(N[C@@H](Cc1ccc2c(c1)oc1ccccc12)C(=O)O)P(=O)(O)O (stereo in doubt; 40v)	47000	180	–	–
COc1ccc(CCC(N[C@@H](Cc2ccc3c(c2)oc2ccccc23)C(=O)O)P(=O)(O)O)c(OC)c1OC (stereo in doubt; 40k')	15000	35	–	–
O=P(O)(O)CN[C@@H](CC#Cc1ccccc1F)c1nnn[nH]1	14	–	0.1	–
COc1cccc(CCC(N[C@@H](Cc2ccc3c(c2)oc2ccccc23)C(=O)O)P(=O)(O)O)c1OC (stereo in doubt; 40d')	6400	110	–	–
O=C(O)[C@H](Cc1ccc2c(c1)oc1ccccc12)NCP(=O)(O)O	2300	22	104	92
O=P(O)(O)CNC(Cc1ccc2c(c1)oc1ccccc12)c1nnn[nH]1 (stereo unspecified)	114	6	19	–
Cn1c2ccccc2c2ccc(CC(NCP(=O)(O)O)c3nnn[nH]3)cc21 (stereo unspecified)	140	> 4000	< 0.03	–
CC(C)CC(NC(=O)[C@H](Cc1ccc2c(c1)oc1ccccc12)NCP(=O)(O)O)C(=O)O (stereo partly specified)	31	13	2.3	92
O=P(O)(O)C(CCc1cccc2ccccc12)N[C@@H](Cc1ccc2c(c1)oc1ccccc12)c1nnn[nH]1 (stereo in doubt; 43a')	210	2.6	–	–
CC(C)CCCC(N[C@@H](Cc1ccc2c(c1)oc1ccccc12)C(=O)O)P(=O)(O)O (stereo partly specified)	> 16000	65	> 286	89
COc1cc(CCC(N[C@@H](Cc2ccc3c(c2)oc2ccccc23)C(=O)O)P(=O)(O)O)cc(OC)c1OC (stereo partly specified)	18000	22	818	92
O=C(O)[C@H](Cc1ccc2c(c1)oc1ccccc12)NC(CCc1cccc2cccnc12)P(=O)(O)O (stereo in doubt; 40m')	59000	14	–	–
O=C(O)[C@H](Cc1ccc2c(c1)oc1ccccc12)NC(CCc1cccc2cccnc12)P(=O)(O)O (stereo in doubt; 40n') [listing 2 of 2 here]	–	–	240	78
CC(C)C[C@H](NC(=O)[C@H](CC#Cc1ccc(F)cc1F)NCP(=O)(O)O)C(=O)O	6700	–	131	–
O=C(O)CNC(=O)C(CS)Cc1ccccc1 (stereo unspecified) [THIORPHAN]	–	> 100000	–	–
COc1ccc(CCC(N[C@@H](Cc2ccc3c(c2)oc2ccccc23)C(=O)O)P(=O)(O)O)cc1OC (stereo in doubt; 40f ')	–	890	–	–
